According to ChEMBL document CHEMBL3576783, “Synthesis and evaluation of 1,2,4-triazolo[1,5-a]pyrimidines as antibacterial agents against Enterococcus faecium” (J Med Chem, 2015):
Values after ≈ are worked out from the molar mass of the structure shown.

Columns and labels:
Enterococcus faecium [1] = test: microbe, parasite or virus in culture; conditions: NCTC 7171
Enterococcus faecium [2] = test: Antibacterial activity against copper, erythromycin, teracycline-resistant and vancomycin and teicoplanin-sensitive Enterococcus faecium ATCC BAA2127 assessed as bacterial growth inhibition after 16-20 hrs by broth microdilution method; assay type: functional
In short: (§1)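 CLSI broth microdilution in cation-adjusted Mueller Hinton II broth, triplicate. Cultures grown to OD600 about 0.60-0.80, diluted 100-fold; final inoculum 5×10^5 CFU/mL. Compounds from 5 mg/mL DMSO stock diluted in medium, final 2% (v/v) DMSO plus 0.25% (v/v) glacial acetic acid. Incubated 35 °C, 16-20 h, then MIC read.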

Liver = test: Half life in human liver S9 at 10 uM after 60 mins by UPLC analysis; assay type: ADME, subcellular, Liver S9 fraction; conditions: s9, 1 h
In short: (§2)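 Pooled human liver S9 (1 mg/mL) with 1 mM NADPH and 10 μM compound in sodium phosphate buffer (0.20 M phosphate, 0.15 M NaCl, pH 7.4), 37 °C for 60 min. Six time points quenched in acetonitrile with internal standard, analysed by UPLC-MRM. Half-life taken from first-order rate constant; CLint scaled with 45 mg protein/g liver and 20 g liver/kg. Run in duplicate.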

[3] = Apparent intrinsic clearance in human liver S9 at 10 uM after 60 mins by UPLC analysis; assay type: ADME, subcellular, Liver S9 fraction; conditions: read-out: CLH(app)
In short: as §2

[4] = Induction of hemolysis in RBC (unknown origin) at 64 ug/ml; conditions: erythrocytes
Enterococcus faecium [5] = test: Antibacterial activity against vancomycin-susceptible Enterococcus faecium 119-39A assessed as bacterial growth inhibition after 16-20 hrs by broth microdilution method; assay type: functional
In short: as §1

Q: With O=C1CCCC2=C1C(c1ccc(Cl)cc1)n1nc(SCc3cccc4ccccc34)nc1N2 (stereo unspecified) as the molecule, how does the MIC (Enterococcus faecium [1]) read?
A: The MIC was greater than 128 µg/mL.

Q: Which MIC (Enterococcus faecium [1]) does the source give for COc1ccc(C2C(C(N)=O)=C(C)Nc3nc(SCc4ccccc4)nn32)cc1O (stereo unspecified) here?
A: Its MIC is greater than 128 µg/mL.

Q: Which MIC (Enterococcus faecium [1]) does the source give for COc1ncccc1C1C(C(N)=O)=C(C)Nc2nc(SCc3ccccc3)nn21 (stereo unspecified) here?
A: Its MIC is 128 µg/mL (≈ 313 µM).

Q: Which MIC (Enterococcus faecium [1]) does the source give for CC1=C(C(N)=O)C(c2ccc(N)cc2)n2nc(SCc3ccccc3)nc2N1 (stereo unspecified) here?
A: Its MIC is greater than 128 µg/mL.

Q: For CCN(CC)c1ccc(C2C(C(N)=O)=C(C)Nc3nc(SCc4ccccc4)nn32)cc1 (stereo unspecified), which MIC (Enterococcus faecium [1]) is on record?
A: Its MIC is 8 µg/mL (≈ 17.8 µM).

Q: Which MIC (Enterococcus faecium [1]) does the source give for COc1ccc(C2C(C(N)=O)=C(C)Nc3nc(SCc4ccccc4)nn32)cc1OC (stereo unspecified) here?
A: Its MIC is greater than 128 µg/mL.

Q: Which MIC (Enterococcus faecium [1]) does the source give for CC1=C(C(N)=O)C(c2ncc[nH]2)n2nc(SCc3ccccc3)nc2N1 (stereo unspecified) here?
A: The MIC was 32 µg/mL (≈ 87.1 µM).

Q: With CC1=C(C(N)=O)C(c2cccc(C(F)(F)F)c2)n2nc(SCc3ccccc3)nc2N1 (stereo unspecified) as the molecule, how does the MIC (Enterococcus faecium [1]) read?
A: The MIC was 16 µg/mL (≈ 35.9 µM).

Q: With CC1=C(C(N)=O)C(c2ccncc2)n2nc(SCc3ccccc3)nc2N1 (stereo unspecified) as the molecule, how does the MIC (Enterococcus faecium [1]) read?
A: Its MIC is greater than 128 µg/mL.

Q: With COc1ccc(C2C(C(=O)Nc3ccccc3C)=C(C)Nc3nc(SCc4cc(C)ccc4C)nn32)cc1 (stereo unspecified) as the molecule, how does the MIC (Enterococcus faecium [1]) read?
A: The MIC was greater than 128 µg/mL.

Q: With CC1=C(C(N)=O)C(c2ccc(C(F)(F)F)cc2)n2nc(SCc3ccccc3)nc2N1 (stereo unspecified) as the molecule, how does the MIC (Enterococcus faecium [1]) read?
A: Its MIC is 8 µg/mL (≈ 18 µM).

Q: Which MIC (Enterococcus faecium [1]) does the source give for CC1=C(C(N)=O)C(c2ccc(OC(F)(F)F)cc2)n2nc(SCc3ccccc3)nc2N1 (stereo unspecified) here?
A: Its MIC is 8 µg/mL (≈ 17.3 µM).

Q: For CC1=C(C(N)=O)C(c2ccc(F)cc2)n2nc(SCc3ccccc3)nc2N1 (stereo unspecified), which MIC (Enterococcus faecium [1]) is on record?
A: The MIC was 128 µg/mL (≈ 324 µM).

Q: For COc1ccc(C2C(C(N)=O)=C(C)Nc3nc(SCc4ccccc4)nn32)cc1 (stereo unspecified), which MIC (Enterococcus faecium [1]) is on record?
A: The MIC was greater than 128 µg/mL.

Q: For COc1ccc(CSc2nc3n(n2)C(c2ccc(N(C)C)cc2)C(C(N)=O)=C(C)N3)cc1 (stereo unspecified), which MIC (Enterococcus faecium [1]) is on record?
A: Its MIC is greater than 128 µg/mL.

Q: With CC1=C(C(=O)Nc2ccccc2C)C(c2ccc(C)cc2)n2nc(SCc3cccc(C)c3)nc2N1 (stereo unspecified) as the molecule, how does the MIC (Enterococcus faecium [1]) read?
A: The MIC was greater than 128 µg/mL.

Q: For CC1=C(C(N)=O)C(c2ccc(N3CCCC3)cc2)n2nc(SCc3ccccc3)nc2N1 (stereo unspecified), which MIC (Enterococcus faecium [1]) is on record?
A: The MIC was 16 µg/mL (≈ 35.8 µM).

Q: Which MIC (Enterococcus faecium [1]) does the source give for CC1=C(C(=O)Nc2ccc(C)cc2C)C(c2ccc(F)cc2)n2nc(SCc3cccc(C)c3)nc2N1 (stereo unspecified) here?
A: The MIC was greater than 128 µg/mL.

Q: Which MIC (Enterococcus faecium [1]) does the source give for CCOC(=O)C1=C(C)Nc2nc(SCc3ccccc3)nn2C1c1ccc(N(C)C)cc1 (stereo unspecified) here?
A: Its MIC is greater than 128 µg/mL.

Q: With CCc1ccc(C2C(C(=O)Nc3ccccc3C)=C(C)Nc3nc(SCc4cccc(OC)c4)nn32)cc1 (stereo unspecified) as the molecule, how does the MIC (Enterococcus faecium [1]) read?
A: The MIC was greater than 128 µg/mL.

Q: Which MIC (Enterococcus faecium [1]) does the source give for CSc1nc2n(n1)C(c1ccc(N(C)C)cc1)C(C(N)=O)=C(C)N2 (stereo unspecified) here?
A: The MIC was greater than 128 µg/mL.

Q: For CSc1ccc(CSc2nc3n(n2)C(c2ccc(N(C)C)cc2)C(C(N)=O)=C(C)N3)cc1 (stereo unspecified), which MIC (Enterococcus faecium [1]) is on record?
A: Its MIC is greater than 128 µg/mL.

Q: Which MIC (Enterococcus faecium [1]) does the source give for CC1=C(C(N)=O)C(c2ccc(N(C)C)cc2)n2nc(SCc3ccc(OC(F)(F)F)cc3)nc2N1 (stereo unspecified) here?
A: Its MIC is greater than 128 µg/mL.

Q: With CC1=C(C(N)=O)C(c2ccco2)n2nc(SCc3ccccc3)nc2N1 (stereo unspecified) as the molecule, how does the MIC (Enterococcus faecium [1]) read?
A: Its MIC is greater than 128 µg/mL.

Q: Which MIC (Enterococcus faecium [1]) does the source give for CC1=C(C(N)=O)C(c2c[nH]c3ccccc23)n2nc(SCc3ccccc3)nc2N1 (stereo unspecified) here?
A: Its MIC is greater than 128 µg/mL.

Q: Which MIC (Enterococcus faecium [1]) does the source give for CC1=C(C(N)=O)C(c2ccc(C(C)C)cc2)n2nc(SCCNC(=O)OCc3ccccc3)nc2N1 (stereo unspecified) here?
A: The MIC was greater than 128 µg/mL.

Q: Which MIC (Enterococcus faecium [1]) does the source give for COc1ccc(C2C(C(=O)Nc3ccc(C)cc3C)=C(C)Nc3nc(SCc4cccc(C)c4)nn32)cc1 (stereo unspecified) here?
A: The MIC was greater than 128 µg/mL.

Q: With CC1=C(C(N)=O)C(c2cccnc2)n2nc(SCc3ccccc3)nc2N1 (stereo unspecified) as the molecule, how does the MIC (Enterococcus faecium [1]) read?
A: Its MIC is greater than 128 µg/mL.

Q: For CC1=C(C(N)=O)C(c2cccc(C(C)C)c2)n2nc(SCc3ccccc3)nc2N1 (stereo unspecified), which MIC (Enterococcus faecium [1]) is on record?
A: Its MIC is 16 µg/mL (≈ 38.1 µM).

Q: Which MIC (Enterococcus faecium [1]) does the source give for CCOC(=O)c1nc2n(n1)C(c1ccc(N(C)C)cc1)C(C(N)=O)=C(C)N2 (stereo unspecified) here?
A: The MIC was greater than 128 µg/mL.

Q: Which MIC (Enterococcus faecium [1]) does the source give for CC1=C(C(=O)Nc2ccccc2)C(c2ccc(N(C)C)cc2)n2nc(SCc3ccccc3)nc2N1 (stereo unspecified) here?
A: Its MIC is 8 µg/mL (≈ 16.1 µM).

Q: Which MIC (Enterococcus faecium [1]) does the source give for CC1=C(C(=O)Nc2ccc(C)cc2C)C(c2ccc(Cl)cc2)n2nc(C(=O)OC(C)C)nc2N1 (stereo unspecified) here?
A: Its MIC is 16 µg/mL (≈ 33.3 µM).

Q: With CC1=C(C(N)=O)C(c2ccsc2)n2nc(SCc3ccccc3)nc2N1 (stereo unspecified) as the molecule, how does the MIC (Enterococcus faecium [1]) read?
A: Its MIC is greater than 128 µg/mL.

Q: For CCOC(=O)C1=C(C)Nc2nc(SCc3ccc(C(=O)O)cc3)nn2C1c1cccs1 (stereo unspecified), which MIC (Enterococcus faecium [1]) is on record?
A: The MIC was greater than 128 µg/mL.

Q: For COC(=O)c1nc2n(n1)C(c1ccc(N(C)C)cc1)C(C(N)=O)=C(C)N2 (stereo unspecified), which MIC (Enterococcus faecium [1]) is on record?
A: Its MIC is greater than 128 µg/mL.

Q: Which MIC (Enterococcus faecium [2]) does the source give for CCSc1ccc(C2C(C(N)=O)=C(C)Nc3nc(SCc4ccccc4)nn32)cc1 (stereo unspecified) here?
A: The MIC was 16 µg/mL (≈ 36.6 µM).

Q: What about the MIC (Enterococcus faecium [1]) of the same molecule?
A: The MIC was 4 µg/mL (≈ 9.14 µM).

Q: And the t1/2 (Liver)?
A: Its t1/2 is greater than 1 h.

Q: And the CLint scaled at 10 µM [3]?
A: The CLint scaled at 10 µM was less than 10.4 mL/min/kg.

Q: And the Activity [4]?
A: Its Activity is 46%.

Q: And the MIC (Enterococcus faecium [5])?
A: Its MIC is 8 µg/mL (≈ 18.3 µM).

Q: With CCc1ccc(C2C(C(=O)Nc3ccccc3)=C(C)Nc3nc(SCc4cccc(OC)c4)nn32)cc1 (stereo unspecified) as the molecule, how does the MIC (Enterococcus faecium [1]) read?
A: The MIC was greater than 128 µg/mL.

Q: Which MIC (Enterococcus faecium [1]) does the source give for CC1=C(C(N)=O)C(C2CCCCC2)n2nc(SCc3ccccc3)nc2N1 (stereo unspecified) here?
A: The MIC was greater than 128 µg/mL.

Q: With CC1=C(C(N)=O)C(c2ccc(CC(C)C)cc2)n2nc(SCc3ccccc3)nc2N1 (stereo unspecified) as the molecule, how does the MIC (Enterococcus faecium [1]) read?
A: Its MIC is 8 µg/mL (≈ 18.5 µM).

Q: With CCc1cccc(C2C(C(N)=O)=C(C)Nc3nc(SCc4ccccc4)nn32)c1 (stereo unspecified) as the molecule, how does the MIC (Enterococcus faecium [1]) read?
A: Its MIC is 16 µg/mL (≈ 39.5 µM).

Q: With COc1ccc(C2C3=C(CCCC3=O)Nc3nc(SCc4ccc(F)cc4)nn32)cc1OC (stereo unspecified) as the molecule, how does the MIC (Enterococcus faecium [1]) read?
A: The MIC was greater than 128 µg/mL.
